What was measured:
Format in all cases: cell-based
[1] = biological target: T1, Neuronal acetylcholine receptor subunit alpha-7 (Homo sapiens, UniProt P36544); assay: Displacement of [125I]alpha-bungarotoxin from human alpha-7 nAChR expressed in SH-SY5Y cells
Outline: (§1)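 Membrane homogenates from a clonal cell line stably expressing human α7 nAChR. Radioligand was [125I]α-bungarotoxin at 0.2 nM in 140 mM NaCl, 1 mM EDTA, 50 mM Tris-HCl, pH 7.4. Nonspecific binding was defined with 10 μM nicotine. Ki came from non-linear regression fits by Cheng-Prusoff. Mean ± SEM of four experiments, triplicate samples, from at least two membrane preparations.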

[2] = biological target: Neuronal acetylcholine receptor; alpha4/beta2 (Homo sapiens, UniProt P17787+P43681); assay: Displacement of [3H]cytisine from human alpha-4-beta-2 nAChR expressed in SH-EP1 cells
Outline: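 Radioligand displacement used membrane homogenates from a clonal cell line stably expressing human α4β2 nAChR. [3H]cytisine was at 1 nM in saline of 120 mM NaCl, 5 mM KCl, 1 mM MgCl2, 2.5 mM CaCl2, 50 mM Tris, pH 7.0. Nonspecific binding was defined with 10 μM nicotine. Ki was obtained from regression fits by Cheng-Prusoff. Mean ± SEM of four experiments in triplicate.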

[3] = biological target: T1, Neuronal acetylcholine receptor subunit alpha-7; assay: Inhibition of 0.2 nM [125I]alpha-bungarotoxin binding to human alpha-7 nAChR expressed in SH-SY5Y cells; outline: as §1

Chain of Neuronal acetylcholine receptor; alpha4/beta2 (P17787 whole entry): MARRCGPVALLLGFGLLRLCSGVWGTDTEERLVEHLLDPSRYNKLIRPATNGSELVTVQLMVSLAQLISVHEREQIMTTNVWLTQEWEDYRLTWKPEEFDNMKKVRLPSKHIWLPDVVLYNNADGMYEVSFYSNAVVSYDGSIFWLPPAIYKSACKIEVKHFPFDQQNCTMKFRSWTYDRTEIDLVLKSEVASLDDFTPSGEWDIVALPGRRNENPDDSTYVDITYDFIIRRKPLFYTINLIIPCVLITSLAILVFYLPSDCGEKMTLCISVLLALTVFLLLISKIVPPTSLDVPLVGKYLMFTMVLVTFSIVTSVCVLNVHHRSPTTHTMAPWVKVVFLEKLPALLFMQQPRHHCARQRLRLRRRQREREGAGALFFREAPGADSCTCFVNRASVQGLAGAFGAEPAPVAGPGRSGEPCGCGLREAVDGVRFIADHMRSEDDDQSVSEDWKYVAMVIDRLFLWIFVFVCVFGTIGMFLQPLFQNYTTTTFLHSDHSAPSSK
Chain of Neuronal acetylcholine receptor; alpha4/beta2 (P43681 whole entry): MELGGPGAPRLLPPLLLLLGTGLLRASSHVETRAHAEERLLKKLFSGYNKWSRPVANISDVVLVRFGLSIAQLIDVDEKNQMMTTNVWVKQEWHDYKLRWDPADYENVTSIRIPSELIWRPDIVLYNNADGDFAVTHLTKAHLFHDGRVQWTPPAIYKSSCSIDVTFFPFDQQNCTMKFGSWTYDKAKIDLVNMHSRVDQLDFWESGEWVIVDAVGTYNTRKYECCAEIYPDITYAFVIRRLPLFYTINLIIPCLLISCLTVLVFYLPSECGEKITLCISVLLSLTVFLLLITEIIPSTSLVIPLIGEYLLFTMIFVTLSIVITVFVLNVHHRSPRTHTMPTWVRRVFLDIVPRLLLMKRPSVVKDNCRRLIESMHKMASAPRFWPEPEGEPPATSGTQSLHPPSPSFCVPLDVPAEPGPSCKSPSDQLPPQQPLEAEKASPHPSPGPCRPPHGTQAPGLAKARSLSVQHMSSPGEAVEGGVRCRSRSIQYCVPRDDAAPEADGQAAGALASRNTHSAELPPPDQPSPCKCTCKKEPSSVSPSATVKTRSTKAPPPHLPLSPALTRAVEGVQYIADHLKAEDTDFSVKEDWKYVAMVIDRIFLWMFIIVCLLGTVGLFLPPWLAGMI
T1 sequence (P36544 whole entry): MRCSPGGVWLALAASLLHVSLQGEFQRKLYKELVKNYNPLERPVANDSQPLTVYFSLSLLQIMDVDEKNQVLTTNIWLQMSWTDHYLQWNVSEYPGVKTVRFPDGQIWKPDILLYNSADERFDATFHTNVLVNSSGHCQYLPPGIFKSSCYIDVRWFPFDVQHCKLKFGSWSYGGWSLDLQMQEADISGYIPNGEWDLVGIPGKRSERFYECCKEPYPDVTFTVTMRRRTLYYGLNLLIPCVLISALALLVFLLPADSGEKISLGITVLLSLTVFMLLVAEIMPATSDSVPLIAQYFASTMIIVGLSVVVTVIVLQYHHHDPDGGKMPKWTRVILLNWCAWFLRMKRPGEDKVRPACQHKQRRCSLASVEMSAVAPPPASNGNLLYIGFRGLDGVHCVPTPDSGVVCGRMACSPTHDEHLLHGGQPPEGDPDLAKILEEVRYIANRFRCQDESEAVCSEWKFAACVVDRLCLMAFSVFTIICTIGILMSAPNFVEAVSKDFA

COc1cc2c(cc1O)C[C@H]1c3c(cc(OC)c(OC)c3-2)CC[N+]1(C)C
IC50 [1]: 12 µM
Ki [1]: 10 µM
IC50 [2]: 3 µM
Ki [2]: 0.91 µM

COc1cc2c(c(Br)c1O)C[C@H]1c3c(c(Br)c(O)c(OC)c3-2)CCN1C
IC50 [1]: 114 µM
Ki [1]: 95 µM
IC50 [2]: 101 µM
Ki [2]: 31 µM
inhibition [3]: 85%

COc1cc2c(cc1O)C[C@H]1c3c(c(Br)c(O)c(OC)c3-2)CCN1C [3-BROMOBOLDINE]
IC50 [1]: 100 µM
Ki [1]: 83 µM
IC50 [2]: 99 µM
Ki [2]: 30 µM
inhibition [3]: 91%

COc1cc2c(cc1O)C[C@H]1c3c(cc(O)c(OC)c3-2)CC[N+]1(C)C [BOLDINE METHIODIDE]
IC50 [1]: 18 µM
Ki [1]: 15 µM
IC50 [2]: 8.2 µM
Ki [2]: 2.5 µM

COc1cc2c(cc1O)C[C@H]1c3c(cc(O)c(OC)c3-2)CCN1C [BOLDINE]
IC50 [1]: 81 µM
Ki [1]: 67 µM
IC50 [2]: 10 µM
Ki [2]: 3 µM

COc1cc2c(cc1OC)-c1c(OC)c(OC)cc3c1[C@H](C2)[N+](C)(C)CC3 [GLAUCINE METHIODIDE]
IC50 [1]: 21 µM
Ki [1]: 18 µM
IC50 [2]: 34 µM
Ki [2]: 10 µM

COc1cc2c(cc1OC)-c1c(OC)c(O)cc3c1[C@H](C2)[N+](C)(C)CC3 [PREDICENTRINE METHIODIDE]
IC50 [1]: 27 µM
Ki [1]: 21 µM
IC50 [2]: 3.2 µM
Ki [2]: 0.97 µM

Reference: ChEMBL document CHEMBL1143040, “Aporphine metho salts as neuronal nicotinic acetylcholine receptor blockers” (Bioorg Med Chem, 2007)
